Source: PMC3896217 (Biochemistry, 2013)

Target: T1, B31 DBPA (Borreliella burgdorferi, UniProt O50917)
T1 sequence (O50917 24-191): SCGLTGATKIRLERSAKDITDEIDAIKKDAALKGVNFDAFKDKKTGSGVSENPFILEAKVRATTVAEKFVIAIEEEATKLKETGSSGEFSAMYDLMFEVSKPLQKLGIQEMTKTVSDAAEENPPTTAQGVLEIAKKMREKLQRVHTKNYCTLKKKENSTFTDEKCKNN
Assay: NMR control titration for non-specific TEMPO-DBPA interactions
Assay type: binding, Borrelia burgdorferi
Conditions: similar protein-to-ligand ratios as TEMPO-labeled heparin dp6
How it was run: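 Samples of 400 μL held 150 to 200 μM ¹⁵N-labelled B31 WT DBPA in 50 mM NaH₂PO₄, pH 6.5, 150 mM NaCl. The DBPA construct was a His-tagged fusion expressed in E. coli BL21(DE3) in M9 medium, Ni-affinity purified and cleaved with USP2. Amide ¹H transverse relaxation was measured with delays of 1, 4.5, 8, 11.5, 15 and 18.5 ms.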

CC1(C)CC(N)CC(C)(C)N1[O] [4-amino-TEMPO]
changes in transverse relaxation rates of the protein: no significant changes
